Screens from PubChem BioAssay.
Rows were chosen to be rich in hits. Some 2% of all compounds tested hit in one or more screens of this group.
CHRM1 antagonist: human M1 muscarinic receptor antagonists, primary screen, CHO-K1 cells, Fluo-8 calcium fluorescence, 1536-well; CHO-K1 hM1, ACh EC80 antagonist; inhibition, % at 3 µM; actives 1.3% (n = 360,000);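 active = percent inhibition above its own plate's cutoff, namely the mean of that plate's compound wells plus 3 SD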;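 note: peak over basal fluorescence ratio during 140 s after agonist addition; 0% = ACh EC80 plus DMSO and 100% = DMSO alone without agonist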
Target sequence (P11229 whole entry, looked up): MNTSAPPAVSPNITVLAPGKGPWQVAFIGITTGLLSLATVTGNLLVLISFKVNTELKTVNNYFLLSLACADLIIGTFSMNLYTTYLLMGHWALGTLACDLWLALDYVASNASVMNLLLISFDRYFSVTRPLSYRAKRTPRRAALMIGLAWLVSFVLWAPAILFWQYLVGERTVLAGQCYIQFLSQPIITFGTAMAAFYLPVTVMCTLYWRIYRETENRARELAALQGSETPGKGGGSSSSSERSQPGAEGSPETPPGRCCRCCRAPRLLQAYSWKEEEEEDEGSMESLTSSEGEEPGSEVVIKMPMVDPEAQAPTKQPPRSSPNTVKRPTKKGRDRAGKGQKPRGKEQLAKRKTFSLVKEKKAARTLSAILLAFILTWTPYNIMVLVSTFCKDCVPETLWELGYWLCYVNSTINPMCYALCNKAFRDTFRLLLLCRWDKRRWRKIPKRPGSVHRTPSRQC
CHRM1 PAM: human M1 muscarinic receptor positive allosteric modulators, primary screen, CHO-K1 cells, Fluo-8 calcium fluorescence, 1536-well | CHO-K1 hM1, ACh EC20; 0% = ACh EC20, 100% = maximal ACh | activation, % at 3 µM | actives 0.088% (n = 360,000); in the data active = activation above about 19%, passing the limit was not always enough
CHRM1 agonist: human M1 muscarinic receptor agonists, primary screen, Fluo-8 calcium fluorescence, CHO-K1 cells, HTS; CHO-K1 hM1, agonist mode; 0% DMSO, 100% acetylcholine EC100; activation, % at 3 µM; actives 0.33% (n = 360,000); AID 588814, 2011;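 active = activation above the run's mean compound activation plus 3 SD, cut at about 16% in these data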;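 note: peak over basal fluorescence ratio within a 140 s kinetic read after compound addition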
M5 PAM: human M5 muscarinic receptor positive allosteric modulators, primary screen, CHO-K1 cells, Fluo-8 calcium fluorescence; Muscarinic acetylcholine receptor M5 (Homo sapiens), P08912; activation, % at 3 µM; CHO-K1 hM5, ACh EC20 PAM; 0% = ACh EC20, 100% = ACh EC100; actives 0.3% (n = 360,000); AID 624038, 2012;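 active = activation above the run cutoff, the mean activation of all test compounds plus 3 SD, cut at about 18% in these data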
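Assay system: CHO-K1 hM5 cells / Incubation: Fluo-8 loading 80 min at 37 °C plus 30 min room temperature / Technique: Fluo-8 calcium dye fluorescence, kinetic read / Repeats: single replicate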
CHRM5 antagonist: human M5 muscarinic receptor antagonists, primary screen, CHO cells, Fluo-8 calcium fluorescence; inhibition, % at 3 µM; actives 0.59% (n = 360,000); Muscarinic acetylcholine receptor M5 (Homo sapiens), P08912; AID 624040, 2012; CHO-hM5 cells, ACh EC80;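 active = inhibition above a per-plate cutoff, the mean of that plate's test compounds plus 3 SD, cut at about 27% in these data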;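 note: 0% = acetylcholine EC80 with DMSO and 100% = DMSO without agonist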
CHRM5 agonist: human M5 muscarinic receptor agonists, primary screen, CHO-K1 cells, Fluo-8 calcium fluorescence; CHO-K1 hM5 cells; 0% DMSO wells, 100% maximal acetylcholine response; AID 624037, 2012; actives 0.19% (n = 360,000); Muscarinic acetylcholine receptor M5 (Homo sapiens), P08912; activation, % at 3 µM;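 active = activation above the run's mean over test compounds plus 3 SD, cut at about 23% in these data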;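 note: signal is peak over basal fluorescence ratio across the kinetic read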
Starred values were filed as active, the others as inactive.

For Cc1cc(OCCn2ccnc2)cc(C(C)C)c1 the results were CHRM1 antagonist 74*, CHRM1 PAM -22, CHRM1 agonist -9, M5 PAM -21, CHRM5 antagonist 10 and CHRM5 agonist -8.
Cc1nnc2ccc(-c3cccc(NS(=O)(=O)c4ccccc4Cl)c3)nn12 was read as CHRM1 antagonist 2, CHRM1 PAM -3, CHRM1 agonist -7, M5 PAM 0, CHRM5 antagonist 3 and CHRM5 agonist 0.
`Cc1ccc(S(=O)(=O)N2C[C@H]3[C@H]4C(=O)N(C)C(=O)[C@H]4CC(=O)[C@H]3[C@@H]2c2ccccc2Cl)cc1` gave CHRM1 antagonist 10, CHRM1 PAM 2, CHRM1 agonist -3, M5 PAM -5, CHRM5 antagonist 3 and CHRM5 agonist 2.
CC(C)NC(=O)N(C)C[C@@H]1Oc2cc(C#Cc3ccccn3)ccc2S(=O)(=O)N([C@@H](C)CO)C[C@H]1C was read as CHRM1 antagonist -11, CHRM1 PAM 0, CHRM1 agonist -4, M5 PAM -5, CHRM5 antagonist 12 and CHRM5 agonist 2.
For Cc1c(NC(=O)c2ccc(S(=O)(=O)Nc3ccccc3F)cc2)c(=O)n(-c2ccccc2)n1C the results were CHRM1 antagonist 35*, CHRM1 PAM -22, CHRM1 agonist -6, M5 PAM -1, CHRM5 antagonist 12 and CHRM5 agonist -7.
`O=C1CCCN2N=C(SCC(=O)Nc3cccc(C(F)(F)F)c3)SC2=N1` gave CHRM1 antagonist 27*, CHRM1 PAM -12, CHRM1 agonist -3, M5 PAM -13, CHRM5 antagonist 36* and CHRM5 agonist 6.
Screening COCCC1CCCCN1C(=O)c1cc(COc2ccc(-n3cncn3)cc2)on1 (stereo not given) returned CHRM1 antagonist 31*, CHRM1 PAM -4, CHRM1 agonist 6, M5 PAM -19, CHRM5 antagonist 19 and CHRM5 agonist 5.
Screening CC1=C(C(=O)N(C(C)C)C(C)C)CC(CC(=O)NCCCCc2ccccc2)C(=O)N1Cc1ccc(F)cc1 (stereo not given) returned CHRM1 antagonist -15, CHRM1 PAM -5, CHRM1 agonist 0, M5 PAM -8, CHRM5 antagonist 8 and CHRM5 agonist -2.
Screening COC(=O)c1c(-c2ccc(OC)c(OC)c2)csc1N returned CHRM1 antagonist 0, CHRM1 PAM 2, CHRM1 agonist -3, M5 PAM 44*, CHRM5 antagonist -4 and CHRM5 agonist -3.
Screening CCOCCCNC(=O)C1c2ccccc2Oc2ccccc21 returned CHRM1 antagonist -10, CHRM1 PAM 5, CHRM1 agonist -6, M5 PAM 4, CHRM5 antagonist 7 and CHRM5 agonist -3.
`COc1ccc(C(c2nnnn2C(C)(C)C)N2CCN(C/C=C/c3ccccc3)CC2)cc1` (stereo not given) gave CHRM1 antagonist 29, CHRM1 PAM -25, CHRM1 agonist -5, M5 PAM -22, CHRM5 antagonist 16 and CHRM5 agonist -8.
`CCOC(=O)Cc1nnc(NC(=O)CSc2ccc(C)cc2)s1` gave CHRM1 antagonist -8, CHRM1 PAM 10, CHRM1 agonist 19*, M5 PAM -3, CHRM5 antagonist -1 and CHRM5 agonist 15.
`O=[N+]([O-])c1cc(Br)cc(/C=N/n2cnnc2)c1O` gave CHRM1 antagonist 6, CHRM1 PAM 1, CHRM1 agonist 2, M5 PAM 1, CHRM5 antagonist 6 and CHRM5 agonist 4.
`C[C@@]12C(=O)Nc3ccc(Cl)cc3C(=O)N1[C@H]1c3ccccc3OC[C@@H]1[C@@H]2c1ccccc1` gave CHRM1 antagonist 33*, CHRM1 PAM -15, CHRM1 agonist -3, M5 PAM -28, CHRM5 antagonist 20 and CHRM5 agonist -3.
`CC(OC(=O)c1c2c(nc3ccccc13)/C(=C\c1ccc3c(c1)OCO3)CCC2)C(=O)Nc1ccc(S(N)(=O)=O)cc1` (stereo not given) gave CHRM1 antagonist -3, CHRM1 PAM 1, CHRM1 agonist -3, M5 PAM 1, CHRM5 antagonist -3 and CHRM5 agonist 5.
Screening O=C(c1cc(Br)c(Br)s1)N1CCN(c2ccccn2)CC1 returned CHRM1 antagonist 39*, CHRM1 PAM -15, CHRM1 agonist -5, M5 PAM -10, CHRM5 antagonist 14 and CHRM5 agonist -2.
For CCN(CC)S(=O)(=O)c1ccc(C(=O)OCn2nnc3ccccc3c2=O)cc1 the results were CHRM1 antagonist active, CHRM1 PAM -15, CHRM1 agonist -2, M5 PAM -15, CHRM5 antagonist 9 and CHRM5 agonist 7.
CCCc1nc2c3ccccc3ccn2c1Cc1ccccc1 was read as CHRM1 antagonist 8, CHRM1 PAM -25, CHRM1 agonist -8, M5 PAM -22, CHRM5 antagonist 28* and CHRM5 agonist -7.
`COc1ccccc1Cc1c(-c2ccccc2)nc2ccc(Cl)cn12` gave CHRM1 antagonist -26, CHRM1 PAM 2, CHRM1 agonist -2, M5 PAM -3, CHRM5 antagonist 7 and CHRM5 agonist 1.
For COc1ccc(C2C(C(=O)N3CCN(C)CC3)c3ccccc3C(=O)N2C2CCCCC2)cc1 (stereo not given) the results were CHRM1 antagonist -5, CHRM1 PAM -4, CHRM1 agonist -4, M5 PAM 22*, CHRM5 antagonist -8 and CHRM5 agonist -11.
CCCCN(C(=O)c1ccccc1Br)C(c1ccc(OC)cc1)c1nc2ccccc2[nH]1 (stereo not given) was read as CHRM1 antagonist -10, CHRM1 PAM -7, CHRM1 agonist -4, M5 PAM -6, CHRM5 antagonist 10 and CHRM5 agonist -3.
Screening O=C(c1c[nH]c(C(=O)C(Cl)(Cl)Cl)c1)c1ccc(F)cc1F returned CHRM1 antagonist 16, CHRM1 PAM -5, CHRM1 agonist -6, M5 PAM -12, CHRM5 antagonist 28* and CHRM5 agonist 0.
`Cc1ccc(/C=C2\CCC3=C2OC(N)=C(C#N)C3c2ccc(C)cc2)cc1` (stereo not given) gave CHRM1 antagonist 50*, CHRM1 PAM -12, CHRM1 agonist 27*, M5 PAM -28, CHRM5 antagonist 33* and CHRM5 agonist 4.
COc1ccc(NC(=O)C2Cc3c(-c4ccc(NC(C)=O)cc4)ccnc3O2)cn1 (stereo not given) was read as CHRM1 antagonist -3, CHRM1 PAM 9, CHRM1 agonist -1, M5 PAM 0, CHRM5 antagonist 0 and CHRM5 agonist 1.
Cc1c(P(=S)(c2ccccc2)c2ccccc2)[n+]2ccccc2n1CCc1ccccc1 was read as CHRM1 antagonist 47*, CHRM1 PAM -32, CHRM1 agonist -10, M5 PAM -7, CHRM5 antagonist 12 and CHRM5 agonist -4.
